Assay results published in paper PMC3040411 (Bioorganic & medicinal chemistry letters, 2010).

Tests used:
LPA1 GPCR = details: cited from earlier work
LPA2 GPCR = details: cited from earlier work
Recombinant ATX = Recombinant ATX (Homo sapiens, UniProt Q13822); assay type: biochemical; details: for Mechanism of ATX inhibition: assigned by lowest averaged percent residuals of curve fitting
Method in brief: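 Recombinant autotaxin ([…]) with test compound at various concentrations, in pH 8.0 Tris-HCl 50 mM buffer with NaCl 140 mM, KCl 3 mM, MgCl2 and CaCl2 1 mM each, and fatty-acid-free BSA 15 μM; LPA 18:1 as positive control. Fluorescence (ex 485/em 538 nm) read at start and after 2 h, 37 °C; activity as percent of vehicle, triplicate wells. For mechanism, FS-3 varied 0.3–20 μM at three inhibitor levels; competitive, uncompetitive, mixed and non-competitive models fitted simultaneously to give Ki.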

LPA5 = LPA5 (Homo sapiens, UniProt Q9H1C0); assay: LPA5-mediated calcium mobilization in B103 cells stably expressing LPA5; assay type: cell-based; details: concentrations above 1 μM, p < 0.05
Chain of LPA5 (Q9H1C0 whole entry, species assumed): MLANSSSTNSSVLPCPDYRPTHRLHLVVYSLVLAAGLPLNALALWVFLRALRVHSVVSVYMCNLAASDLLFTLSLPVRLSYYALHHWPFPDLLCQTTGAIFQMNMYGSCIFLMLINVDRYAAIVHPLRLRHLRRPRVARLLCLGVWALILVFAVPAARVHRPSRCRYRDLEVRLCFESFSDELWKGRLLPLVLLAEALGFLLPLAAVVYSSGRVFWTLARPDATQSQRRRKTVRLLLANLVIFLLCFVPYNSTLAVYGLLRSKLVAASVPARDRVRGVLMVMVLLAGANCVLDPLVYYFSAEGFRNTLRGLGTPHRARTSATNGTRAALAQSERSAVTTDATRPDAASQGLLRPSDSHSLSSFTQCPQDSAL

Compound: 1-acyl-2,3-glycerophosphate [CPA]
- LPA1 GPCR activation (LPA1 GPCR): weak agonist
- LPA2 GPCR activation (LPA2 GPCR): weak agonist

Compound: CCCCCCCCCCCCCCCCCC(=O)OC[C@H]1CCP(=O)([O-])O1.[Na+] [R-3-CCPA]
- Potency in ATX inhibition relative to S-3-CCPA (Recombinant ATX; FS-3 1 μM, 2 hours at 37 °C): approximately 2 fold
- Mechanism of ATX inhibition (Recombinant ATX): mixed mode

Compound: CCCCCCCCCCCCCCCCCC(=O)OC[C@@H]1CCP(=O)([O-])O1.[Na+] [S-3-CCPA]
- Mechanism of ATX inhibition (Recombinant ATX): mixed mode
- Efficacy for LPA5-mediated calcium mobilization compared with R-3-CCPA (LPA5): significantly higher
